Data on eight molecules can be found in article PMC8317200 (Journal of medicinal chemistry, 2020).

T1: FGF14 (Homo sapiens, UniProt Q92915)
T1 sequence (Q92915 64-252 isoform Q92915-2): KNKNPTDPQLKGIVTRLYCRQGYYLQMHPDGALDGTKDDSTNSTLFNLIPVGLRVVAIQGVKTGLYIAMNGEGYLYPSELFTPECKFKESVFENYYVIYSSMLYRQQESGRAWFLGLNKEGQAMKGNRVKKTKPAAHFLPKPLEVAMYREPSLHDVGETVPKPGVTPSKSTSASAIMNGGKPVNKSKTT

T2: FGF14:Nav1.6 complex (Homo sapiens, UniProt Q92915)
T2 sequence (Q92915 1-252 isoform Q92915-2): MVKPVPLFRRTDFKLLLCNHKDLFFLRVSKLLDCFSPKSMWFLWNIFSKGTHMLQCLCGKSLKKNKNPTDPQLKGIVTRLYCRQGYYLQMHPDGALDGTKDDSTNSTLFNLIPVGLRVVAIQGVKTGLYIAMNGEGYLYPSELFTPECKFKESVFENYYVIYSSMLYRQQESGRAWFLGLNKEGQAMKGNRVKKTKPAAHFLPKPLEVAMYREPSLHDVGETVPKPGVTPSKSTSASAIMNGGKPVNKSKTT

B1: Nav1.6 C-terminal tail, aa 1767–1912 (domain or fragment, human, UniProt Q9UQD0-1 1767-1912, looked up)
chain: ENFSVATEESADPLSEDDFETFYEIWEKFDPDATQFIEYCKLADFADALEHPLRVPKPNTIELIAMDLPMVSGDRIHCLDILFAFTKRVLGDSGELDILRQQMEERFVASNPSKVSYEPITTTLRRKQEEVSAVVLQRAYRGHLAR
B2: fibroblast growth factor 14 (FGF14), aa 64–252 (domain or fragment, human, UniProt Q92915-2 64-252, looked up)
chain: T1 sequence (Q92915 64-252 isoform Q92915-2)
B3: FGF14: purified recombinant human fibroblast growth factor 14 protein flown over Nav1.6 C-terminal tail in SPR (protein)
chain: T1 sequence (Q92915 64-252 isoform Q92915-2)
modifications: left off: His6, N-terminal, state not stated

Residues, ends and D or L forms follow the SMILES beside them. *: point of attachment. Adamantane1carbonyl = O=C(C12CC3CC(CC(C3)C1)C2)*; Cbz = O=C(OCc1ccccc1)*; OtBu = CC(C)(C)O*; OAll = C=CCO*; OPr = CCCO*

The target of one experiment is T1, FGF14. Kind of experiment: Surface plasmon resonance. It is filed as binding. The note with it: for koff: read-out: koff FGF14; for kon: read-out: kon FGF14. (In SPR one partner is held on a chip, and binding of the other changes the refractive index at the surface.)
A further experiment has as its target Nav1.6 C-terminal tail (Homo sapiens, UniProt Q9UQD0). Kind of experiment: Surface plasmon resonance. It is filed as binding. The conditions noted are these: for koff: read-out: koff Nav1.6 C-terminal tail; for kon: read-out: kon Nav1.6 C-terminal tail.
Another experiment concerns the target Nav1.1 channels (Homo sapiens, UniProt P35498). Kind of experiment: Whole-cell patch-clamp electrophysiology in HEK-Nav1.1 cells. It is filed as cell-based. In general terms: In patch-clamp work, channel activity is measured electrically.
For another experiment, the target named is Nav1.2 channels (Homo sapiens, UniProt Q99250). Nature of the experiment: Whole-cell patch-clamp electrophysiology in HEK-Nav1.2 cells. It is filed as cell-based.
Sequence of Nav1.2 channels (Q99250 whole entry): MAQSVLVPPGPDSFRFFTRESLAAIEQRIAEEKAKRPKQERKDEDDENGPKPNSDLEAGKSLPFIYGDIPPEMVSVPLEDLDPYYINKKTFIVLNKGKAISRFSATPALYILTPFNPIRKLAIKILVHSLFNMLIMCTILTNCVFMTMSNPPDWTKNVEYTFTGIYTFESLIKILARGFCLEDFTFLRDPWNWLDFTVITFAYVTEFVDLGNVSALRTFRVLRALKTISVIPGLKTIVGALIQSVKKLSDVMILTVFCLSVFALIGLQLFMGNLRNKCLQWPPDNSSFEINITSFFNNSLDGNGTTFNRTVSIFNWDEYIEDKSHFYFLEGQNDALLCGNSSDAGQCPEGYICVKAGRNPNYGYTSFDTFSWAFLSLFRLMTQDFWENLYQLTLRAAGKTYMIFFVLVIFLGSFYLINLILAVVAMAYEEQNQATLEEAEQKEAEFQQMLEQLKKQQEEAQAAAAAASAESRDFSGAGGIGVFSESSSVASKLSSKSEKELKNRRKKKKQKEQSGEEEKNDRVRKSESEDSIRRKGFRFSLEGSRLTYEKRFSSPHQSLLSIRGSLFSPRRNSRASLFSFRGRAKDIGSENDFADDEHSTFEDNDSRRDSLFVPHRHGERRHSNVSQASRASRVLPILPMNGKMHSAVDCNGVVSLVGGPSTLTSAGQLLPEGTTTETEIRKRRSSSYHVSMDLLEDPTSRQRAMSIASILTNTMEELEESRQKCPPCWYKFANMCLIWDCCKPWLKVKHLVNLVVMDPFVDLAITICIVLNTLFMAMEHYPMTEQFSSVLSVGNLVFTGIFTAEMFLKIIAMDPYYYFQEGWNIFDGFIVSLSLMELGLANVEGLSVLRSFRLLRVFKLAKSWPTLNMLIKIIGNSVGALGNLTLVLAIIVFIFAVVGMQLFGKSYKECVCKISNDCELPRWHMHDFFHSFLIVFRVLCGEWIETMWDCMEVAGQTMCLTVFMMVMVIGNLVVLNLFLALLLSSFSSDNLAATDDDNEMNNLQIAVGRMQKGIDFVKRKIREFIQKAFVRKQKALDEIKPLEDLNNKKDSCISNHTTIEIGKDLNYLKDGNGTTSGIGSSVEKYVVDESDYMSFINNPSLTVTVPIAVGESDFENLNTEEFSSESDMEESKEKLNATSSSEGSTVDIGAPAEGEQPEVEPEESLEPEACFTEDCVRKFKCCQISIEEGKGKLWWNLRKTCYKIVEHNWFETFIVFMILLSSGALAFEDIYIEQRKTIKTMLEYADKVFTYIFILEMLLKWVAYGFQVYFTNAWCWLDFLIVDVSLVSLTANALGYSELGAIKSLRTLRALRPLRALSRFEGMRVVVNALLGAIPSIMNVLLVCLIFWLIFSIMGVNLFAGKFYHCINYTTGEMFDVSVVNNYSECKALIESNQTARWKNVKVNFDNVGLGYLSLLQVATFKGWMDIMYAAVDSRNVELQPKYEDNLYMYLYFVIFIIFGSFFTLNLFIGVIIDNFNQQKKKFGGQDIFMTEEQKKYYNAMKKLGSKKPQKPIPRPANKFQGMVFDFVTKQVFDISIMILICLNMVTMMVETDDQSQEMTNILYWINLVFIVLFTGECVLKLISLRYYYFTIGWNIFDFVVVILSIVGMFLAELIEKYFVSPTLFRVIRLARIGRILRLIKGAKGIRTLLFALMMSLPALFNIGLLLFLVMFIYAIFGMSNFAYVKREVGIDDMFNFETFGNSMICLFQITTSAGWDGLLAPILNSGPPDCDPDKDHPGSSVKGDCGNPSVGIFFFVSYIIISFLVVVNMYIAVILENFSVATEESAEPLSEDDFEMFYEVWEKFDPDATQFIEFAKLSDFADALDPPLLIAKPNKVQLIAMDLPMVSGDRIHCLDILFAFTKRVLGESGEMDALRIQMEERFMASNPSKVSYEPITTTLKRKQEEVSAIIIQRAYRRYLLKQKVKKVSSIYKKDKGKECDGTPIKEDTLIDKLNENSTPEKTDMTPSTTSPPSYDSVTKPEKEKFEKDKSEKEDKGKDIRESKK
For experiment [1], the target named is human Nav1.6 (HEK-Nav1.6) channels (Homo sapiens, UniProt Q9UQD0). It is filed as cell-based. The note with it: 30 μM; absence of FGF14. In outline:
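HEK293 cells stably expressing human Nav1.6 were kept under 500 μg/mL G418 with no FGF14 transfection. They were washed and re-plated at very low density onto glass coverslips, and the test compound was applied at 30 μM. Whole-cell patch clamp used extracellular solution (mM): 140 NaCl, 3 KCl, 1 MgCl2, 1 CaCl2, 10 HEPES, 10 glucose.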

A further experiment concerns the target T2, FGF14:Nav1.6 complex. Kind of experiment: Split-luciferase complementation assay. It is filed as cell-based. The conditions noted are these: HEK293, 1 h, read-out: RLVs (%).
Experiment [2] addresses B2. Nature of the experiment: SPR.
Experiment [3] has as its target B1. Nature of the experiment: SPR.
A further experiment deals with FGF14:Nav1.6 (Homo sapiens, UniProt Q92915+Q9UQD0). Nature of the experiment: SPR of FGF14 binding to Nav1.6 C-terminal tail, alone or in complex with 21a. The conditions noted are these: FGF14 alone. In outline: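 Recombinant human Nav1.6 C-terminal tail (aa 1763–1976, His-tagged, E. coli-expressed, purified by column chromatography) amine-coupled to a CM5 chip (934 RU). FGF14 at 15.6–1500 nM, complexed with 2.1% DMSO alone, was flowed over the chip at 25 °C and 50 μL/min. Injection 120 s, dissociation 150 s, then regeneration (600 mM NaCl, 5% DMSO). kon and koff came from a Langmuir 1:1 fit.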

Sequence of human Nav1.6 (HEK-Nav1.6) channels (Q9UQD0 whole entry): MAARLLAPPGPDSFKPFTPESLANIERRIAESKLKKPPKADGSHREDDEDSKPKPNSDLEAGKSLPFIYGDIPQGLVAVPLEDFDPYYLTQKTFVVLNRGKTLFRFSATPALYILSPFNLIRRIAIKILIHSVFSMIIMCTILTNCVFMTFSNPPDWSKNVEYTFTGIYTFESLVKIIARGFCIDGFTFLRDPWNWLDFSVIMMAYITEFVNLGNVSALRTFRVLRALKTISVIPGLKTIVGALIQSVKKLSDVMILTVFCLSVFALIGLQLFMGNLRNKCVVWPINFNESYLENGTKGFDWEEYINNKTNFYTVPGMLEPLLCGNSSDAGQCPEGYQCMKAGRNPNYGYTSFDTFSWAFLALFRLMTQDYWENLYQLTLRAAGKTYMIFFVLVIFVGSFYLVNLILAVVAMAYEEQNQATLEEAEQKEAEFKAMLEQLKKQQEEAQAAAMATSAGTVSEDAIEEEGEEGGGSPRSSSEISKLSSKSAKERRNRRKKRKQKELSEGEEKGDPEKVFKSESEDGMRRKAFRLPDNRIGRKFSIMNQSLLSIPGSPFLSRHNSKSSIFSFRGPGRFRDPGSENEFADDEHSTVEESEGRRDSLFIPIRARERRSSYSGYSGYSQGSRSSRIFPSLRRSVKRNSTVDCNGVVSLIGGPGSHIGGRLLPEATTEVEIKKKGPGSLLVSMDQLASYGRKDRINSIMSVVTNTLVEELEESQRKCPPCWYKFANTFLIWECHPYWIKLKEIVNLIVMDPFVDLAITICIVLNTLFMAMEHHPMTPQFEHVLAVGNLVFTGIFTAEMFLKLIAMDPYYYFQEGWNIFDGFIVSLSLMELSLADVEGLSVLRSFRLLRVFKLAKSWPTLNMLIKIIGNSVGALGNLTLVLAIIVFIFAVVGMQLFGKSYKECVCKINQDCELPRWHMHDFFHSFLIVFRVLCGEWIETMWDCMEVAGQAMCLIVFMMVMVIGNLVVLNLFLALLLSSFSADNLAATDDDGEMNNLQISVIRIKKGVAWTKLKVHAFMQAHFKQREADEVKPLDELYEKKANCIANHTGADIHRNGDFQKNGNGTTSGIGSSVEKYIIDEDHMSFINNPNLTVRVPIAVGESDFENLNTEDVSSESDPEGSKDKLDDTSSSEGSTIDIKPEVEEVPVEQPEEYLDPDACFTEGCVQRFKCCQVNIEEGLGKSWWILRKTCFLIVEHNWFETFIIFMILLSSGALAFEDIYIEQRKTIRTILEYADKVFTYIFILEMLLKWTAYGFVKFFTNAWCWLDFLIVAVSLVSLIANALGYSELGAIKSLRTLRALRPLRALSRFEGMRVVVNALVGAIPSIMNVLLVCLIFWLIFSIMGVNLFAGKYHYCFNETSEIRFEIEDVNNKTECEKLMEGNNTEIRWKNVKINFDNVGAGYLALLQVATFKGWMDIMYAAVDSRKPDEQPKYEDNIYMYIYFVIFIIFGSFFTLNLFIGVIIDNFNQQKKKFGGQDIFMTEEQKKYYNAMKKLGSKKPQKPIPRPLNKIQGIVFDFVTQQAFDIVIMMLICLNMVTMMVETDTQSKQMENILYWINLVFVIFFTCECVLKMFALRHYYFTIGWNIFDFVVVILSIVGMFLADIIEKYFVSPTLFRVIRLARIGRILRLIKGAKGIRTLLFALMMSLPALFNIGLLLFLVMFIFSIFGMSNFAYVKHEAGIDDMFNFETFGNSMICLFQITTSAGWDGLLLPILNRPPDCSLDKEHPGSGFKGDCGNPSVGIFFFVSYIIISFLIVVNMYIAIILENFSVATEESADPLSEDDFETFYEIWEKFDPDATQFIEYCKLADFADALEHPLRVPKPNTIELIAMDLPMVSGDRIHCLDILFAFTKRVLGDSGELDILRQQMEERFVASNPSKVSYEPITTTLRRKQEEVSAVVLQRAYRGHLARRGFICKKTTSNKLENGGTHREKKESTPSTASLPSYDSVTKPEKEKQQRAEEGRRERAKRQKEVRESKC

The term koff denotes a measure of how fast the partners let go of each other. The term kon denotes a measure of how fast the partners come together. With `COC(=O)[C@@H](NC(=O)[C@H](CCC(=O)OC(C)(C)C)NC(=O)[C@H](CC(C)C)NC(=O)[C@@H]1CCCN1C(=O)C12CC3CC(CC(C3)C1)C2)C(C)C` [Compound 21a, tert-Butyl (S)-4-((S)-2-((S)-1-((3S,5S,7S)-adamantane-1-carbonyl)pyrrolidine-2-carboxamido)-4-methylpentanamido)-5-(((S)-1-methoxy-3-methyl-1-oxobutan-2-yl)amino)-5-oxopentanoate] (Adamantane1carbonyl-PLE(OtBu)V-OMe), on FGF14, the koff is 0.00933 s⁻¹ and the on-rate constant (kon) worked out at 4660 M⁻¹ s⁻¹. At Nav1.6 C-terminal tail, the “Binding to Nav1.6 C-terminal tail by SPR (in words)” value (from here on “Binding … (in words)”) is recorded as “appreciable binding”, the koff amounted to 0.00357 s⁻¹ and the kon turned out to be 62300 M⁻¹ s⁻¹. On Nav1.1 channels, the “Changes in the kinetic properties of Nav1.1 channels” value is reported as “no changes”. Moreover, the “Changes in the kinetic properties of Nav1.2 channels” value on Nav1.2 channels is reported as “no changes”.

With `C=CCOC(=O)[C@@H](NC(=O)[C@H](CCC(=O)OC(C)(C)C)NC(=O)[C@H](CC(C)C)NC(=O)[C@@H]1CCCN1C(=O)C12CC3CC(CC(C3)C1)C2)C(C)C` [Compound 23a, tert-Butyl (S)-4-((S)-2-((S)-1-((3S,5S,7S)-adamantane-1-carbonyl)pyrrolidine-2-carboxamido)-4-methylpentanamido)-5-(((S)-1-(allyloxy)-3-methyl-1-oxobutan-2-yl)amino)-5-oxopentanoate] (Adamantane1carbonyl-PLE(OtBu)V-OAll), on FGF14, the koff stood at 0.00932 s⁻¹ and the kon amounted to 17900 M⁻¹ s⁻¹. Moreover, in experiment [1], the “Effect on Nav1.6-mediated currents” value is “unaffected”.

Take `CCOC(=O)[C@@H](NC(=O)[C@H](CCC(=O)OC(C)(C)C)NC(=O)[C@H](CC(C)C)NC(=O)[C@@H]1CCCN1C(=O)C12CC3CC(CC(C3)C1)C2)C(C)C` [Compound 23f, tert-Butyl (4S)-4-((2S)-2-((2S)-1-((1R,3R)-adamantane-1-carbonyl)pyrrolidine-2-carboxamido)-4-methylpentanamido)-5-(((S)-1-ethoxy-3-methyl-1-oxobutan-2-yl)amino)-5-oxopentanoate] (Adamantane1carbonyl-PLE(OtBu)V-OEt): on FGF14, the koff came out at 0.0205 s⁻¹ and the kon was 217 M⁻¹ s⁻¹. At Nav1.6 C-terminal tail, the “Binding … (in words)” value is listed as “appreciable binding”, the koff amounted to 0.0122 s⁻¹ and the kon was 2640 M⁻¹ s⁻¹.

For the molecule `CCCOC(=O)[C@@H](NC(=O)[C@H](CCC(=O)OC(C)(C)C)NC(=O)[C@H](CC(C)C)NC(=O)[C@@H]1CCCN1C(=O)C12CC3CC(CC(C3)C1)C2)C(C)C` [Compound 23g, tert-Butyl (4S)-4-((2S)-2-((2S)-1-((1R,3R)-adamantane-1-carbonyl)pyrrolidine-2-carboxamido)-4-methylpentanamido)-5-(((S)-3-methyl-1-oxo-1-propoxybutan-2-yl)amino)-5-oxopentanoate] (Adamantane1carbonyl-PLE(OtBu)V-OPr), at FGF14, the koff was 0.0204 s⁻¹ and the association rate constant (kon) amounted to 289 M⁻¹ s⁻¹. Further, at Nav1.6 C-terminal tail, the “Binding … (in words)” value is given as “appreciable binding”, the koff worked out at 0.0492 s⁻¹ and the kon is 340 M⁻¹ s⁻¹.

For `CC(C)C[C@H](NC(=O)[C@@H]1CCCN1C(=O)OCc1ccccc1)C(=O)N[C@H](C(N)=O)C(C)C` [Compound 31, Benzyl (S)-2-(((S)-1-(((S)-1-amino-3-methyl-1-oxobutan-2-yl)amino)-4-methyl-1-oxopentan-2-yl)carbamoyl)pyrrolidine-1-carboxylate] (Cbz-Pro-Leu-Val-NH2), on FGF14:Nav1.6 complex, the activity at 50 µM was more than 100%.

Usually Kd stands for the constant that tells how readily two partners part at equilibrium. Read a low Kd as higher affinity. Regarding B1, in experiment [2], binding was characterised by a dissociation constant (Kd) of 228 ± 57.5 nM, the koff was 0.00171 s⁻¹ and the kon turned out to be 21800 M⁻¹ s⁻¹.

B2: in [3], the “KD with 10 μM 21a” value was found to be 1420 ± 135 nM.

On to B3, for which, in the experiment with FGF14:Nav1.6, the “koff of FGF14 binding to Nav1.6 C-terminal tail” value came out at 0.00171 ± 1.02e-05 s⁻¹ and the “kon of FGF14 binding to Nav1.6 C-terminal tail” value worked out at 21800 ± 160 M⁻¹ s⁻¹.
